ChEMBL document CHEMBL5038657, “Discovery of Novel Inhibitors of Uridine Diphosphate-N-Acetylenolpyruvylglucosamine Reductase (MurB) from Pseudomonas aeruginosa, an Opportunistic Infectious Agent Causing Death in Cystic Fibrosis Patients” (J Med Chem, 2022)

Assays:
[1] = system: Pseudomonas aeruginosa; experiment: Binding affinity to Pseudomonas aeruginosa MurB assessed as change in melting temperature at 5 mM by differential scanning fluorimetry
Method in brief: (§1)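 Recombinant Pa MurB (E. coli BL21(DE3)-expressed, SUMO tag cleaved; MurB–FAD complex) at 10 μM in 25 mM Tris–HCl pH 8.0, 150 mM NaCl, 5X SyproOrange with ligand in DMSO-d6. Ramped 25–95 °C in 0.5 °C steps of 30 s. ΔTm taken against DMSO-d6 reference, with NADP+ as positive control. Ligand at 5.0 mM run once (n = 1); at 1.0 mM run in triplicate (n = 3).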

[2] = system: Pseudomonas aeruginosa; experiment: Binding affinity to Pseudomonas aeruginosa MurB assessed as change in melting temperature at 1 mM by differential scanning fluorimetry; method in brief: as §1
[3] = Binding affinity to Pseudomonas aeruginosa MurB assessed as dissociation constant at 3 mM by isothermal titration calorimetry

Structure (SMILES) | ΔTm [1] | ΔTm [2] | Kd [3]
N#CCc1nc2ccccc2s1 | 1 °C | 0 °C | –
NCc1ccc2[nH]ccc2c1 | 1 °C | 0.2 °C | –
Cc1c(C(=O)O)cc(CCO)n1-c1ccccc1 | – | 2 °C | –
Cc1c(C(=O)O)nnn1-c1ccccc1 | – | 0.5 °C | –
Cc1cc(C(=O)O)n[nH]1 | 1 °C | 0 °C | –
O=C(O)c1cnn(Cc2cccs2)c1C(F)(F)F | – | 1 °C | –
Cc1ccccc1-n1c(C)cc(C(=O)O)c1C | – | 2 °C | –
O=C(O)c1cnn(-c2cccs2)c1C(F)(F)F | – | 0.3 °C | –
Cc1c(-n2ncc(C(=O)O)c2C(F)(F)F)ccc(Cl)c1Cl | – | 3.7 °C | 11.3 µM
Cc1nc(C(=O)O)c(C)n1-c1ccccc1 | – | 0.7 °C | –
O=C1Nc2ccccc2C1=O | 3.5 °C | 1 °C | –
O=C(O)COc1ccc(Cl)c(Cl)c1 | 1.5 °C | 1 °C | –
Cc1cccc(C)c1-n1c(C)cc(C(=O)O)c1C | – | 3 °C | –
O=C(O)CCc1cccc(Cl)c1 | 1 °C | 0.5 °C | –
Cc1ccc(C)c(-n2ncc(C(=O)O)c2C(F)(F)F)c1 | – | 2 °C | 138 µM
CCOC(=O)c1cnn(-c2ccccc2Cl)c1C(F)(F)F | – | 0 °C | –
O=C(O)Cc1ccccc1 | 1 °C | 0 °C | –
Cc1cc(C(=O)O)c(C)n1-c1ccccc1 | – | 2 °C | 110 µM
Nc1c(C(=O)O)cnn1-c1ccccc1 | – | 0 °C | –
NCc1ccc2sccc2c1 | 1 °C | 0 °C | –
Cc1c(C(=O)O)cnn1-c1ccccc1 | 1.5 °C | 0.5 °C | –
CN1C(=O)C(=O)c2ccccc21 | 4 °C | 1 °C | –

Structure (SMILES) | ΔTm [1] | ΔTm [2] | Kd [3]
Cc1cc(C(=O)O)c(C)n1-c1cccc(Cl)c1 | – | 1.5 °C | –
Cc1ccccc1-n1c(C)cc(C(=O)O)c1C(F)(F)F | – | 2.5 °C | –
Cc1cc(Cl)c(Cl)cc1-n1c(C)cc(C(=O)O)c1C(F)(F)F | – | 4.7 °C | –
NC(=O)C1=CN([C@@H]2O[C@H](COP(=O)(O)OP(=O)(O)OC[C@H]3O[C@@H](n4cnc5c(N)ncnc54)[C@H](OP(=O)(O)O)[C@@H]3O)[C@@H](O)[C@H]2O)C=CC1 | – | 3 °C | –
Cc1cccc(C)c1-n1ncc(C(=O)O)c1C(F)(F)F | – | 2.5 °C | –
Cc1cc(CC(=O)O)on1 | 1 °C | 0 °C | –
Cc1cc([N+](=O)[O-])ccc1-n1ncc(C(=O)O)c1C(F)(F)F | – | 1.7 °C | –
O=C(O)Cc1ccc(Cl)c(Cl)c1 | 1.5 °C | 1 °C | –
Cc1cc(Cl)c(Cl)cc1-n1ncc(C(=O)O)c1C(F)(F)F | – | 5 °C | –
O=C(O)c1cnn(-c2ccc(Cl)c(Cl)c2)c1C(F)(F)F | – | 2.3 °C | 26.1 µM
Cc1c(-n2c(C)cc(C(=O)O)c2C)ccc(Cl)c1Cl | – | 4 °C | –
Cc1cc(Cl)c(Cl)cc1-n1c(C)cc(C(=O)O)c1C | – | 3.5 °C | 24.1 µM
Cc1cccc(-n2ncc(C(=O)O)c2C(F)(F)F)c1C | – | 2 °C | –
NC(=O)c1ccc[n+]([C@@H]2O[C@H](COP(=O)(O)OP(=O)(O)OC[C@H]3O[C@@H](n4cnc5c(N)ncnc54)[C@H](OP(=O)(O)O)[C@@H]3O)[C@@H](O)[C@H]2O)c1 | – | 3.5 °C | –
Cc1cc(C(=O)O)c(C)n1Cc1cccs1 | 2 °C | 1.5 °C | –
Cc1ccc(-n2ncc(C(=O)O)c2C(F)(F)F)c(C)c1 | – | 2.3 °C | –
O=C(O)c1ccc(Cl)c(Cl)c1 | 1 °C | 0.5 °C | –
Cc1c(-n2c(C)cc(C(=O)O)c2C(F)(F)F)ccc(Cl)c1Cl | – | 2.7 °C | 11.4 µM
Cc1cc(C(=O)O)c(C)n1-c1ccc(Cl)cc1 | – | 1.5 °C | –
O=C(O)c1cnn(-c2c(Cl)cccc2Cl)c1C(F)(F)F | – | 2.5 °C | –
Cc1cc(C(=O)O)c(C)n1-c1ccc(Cl)c(Cl)c1 | – | 2.3 °C | –

The next lines start with the values.

ΔTm [1] | ΔTm [2] | Kd [3] | Structure (SMILES)
– | 2.7 °C | 12 µM | Cc1cc(Cl)c(Cl)cc1-n1ncc(C(=O)NS(=O)(=O)c2ccccc2)c1C(F)(F)F
– | 0 °C | – | Cc1c(C(=O)NS(=O)(=O)Cc2ccccc2)cnn1-c1ccccc1
– | 1 °C | – | O=C(O)c1cnn(-c2ccccc2C(F)(F)F)c1C(F)(F)F
– | 2 °C | – | O=C(O)c1cnn(-c2ccccc2Br)c1C(F)(F)F
– | 3 °C | – | Cc1cccc(C)c1-n1ncc(C(=O)NS(=O)(=O)c2ccccc2)c1C(F)(F)F
– | 0.2 °C | – | O=C(O)c1cnn(-c2ccccc2)c1CO
– | 0 °C | – | NC(=O)c1cnn(-c2ccccc2)c1C(F)(F)F
– | 1 °C | – | O=C(O)c1cnn(-c2ccccc2F)c1C(F)(F)F
– | 0.5 °C | – | CS(=O)(=O)NC(=O)c1cnn(-c2ccccc2)c1C(F)(F)F
– | 2 °C | – | Cc1ccccc1-n1ncc(C(=O)O)c1C(F)(F)F
– | 0.3 °C | – | O=C(O)c1cnn(-c2cccnc2)c1C(F)(F)F
– | 2 °C | 112 µM | Cc1cc(C(=O)O)c(C(F)(F)F)n1-c1ccccc1
– | 0 °C | – | O=C(O)c1cnn(-c2ccncc2)c1C(F)(F)F
– | 0 °C | – | Cc1c(C(=O)NCc2ccccc2)cnn1-c1ccccc1
– | 1.5 °C | 148 µM | O=C(O)c1cnn(-c2ccccc2Cl)c1C(F)(F)F
– | 1.3 °C | – | Cc1cccc(C)c1-n1ncc(C(=O)NS(=O)(=O)c2cccc(Br)c2)c1C(F)(F)F
– | 1 °C | – | O=C(O)c1cnn(-c2ccccc2)c1C(F)(F)F
– | 1 °C | – | O=C(NS(=O)(=O)c1ccccc1)c1cnn(-c2ccccc2)c1C(F)(F)F
– | 0.7 °C | – | O=C(O)c1cnn(-c2ccccc2)c1O
– | 1 °C | – | O=C(O)c1cnn(Cc2ccccc2)c1C(F)(F)F
– | 0.5 °C | – | NC(=O)c1cccc(-n2ncc(C(=O)O)c2C(F)(F)F)c1
– | 1 °C | – | O=C(O)c1cnn(-c2ccc(C(F)(F)F)cc2)c1C(F)(F)F
